Bioassay records deposited in PubChem BioAssay by several laboratories.
An excerpt weighted towards active compounds, which were near 2.6% of everything screened.
SIRT5 inh – blocks human SIRT5 desuccinylation of peptide. Q9NXA8. Purified SirT5, succinyl-peptide AMC, trypsin-coupled fluorescence. inhibition, % at 15 µM. 330,000 compounds, 1.1% hits. AID 652115; in the data active means inhibition above about 15%
UCH37 DUB inh – blocks the human deubiquitinase UCH37 | inhibition, % (no concentration beside the values) | 330,000 compounds, 0.33% hits | purified proteasome/UCH37, Ub-AMC cleavage fluorescence | Q9Y5K5 | AID 588478;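 active means mean inhibition over replicate wells above about 20%, limit read from the data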;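 further: 0% = compound-free wells with enzyme and 100% = wells lacking proteasome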
Target sequence (Q9Y5K5 whole entry, looked up): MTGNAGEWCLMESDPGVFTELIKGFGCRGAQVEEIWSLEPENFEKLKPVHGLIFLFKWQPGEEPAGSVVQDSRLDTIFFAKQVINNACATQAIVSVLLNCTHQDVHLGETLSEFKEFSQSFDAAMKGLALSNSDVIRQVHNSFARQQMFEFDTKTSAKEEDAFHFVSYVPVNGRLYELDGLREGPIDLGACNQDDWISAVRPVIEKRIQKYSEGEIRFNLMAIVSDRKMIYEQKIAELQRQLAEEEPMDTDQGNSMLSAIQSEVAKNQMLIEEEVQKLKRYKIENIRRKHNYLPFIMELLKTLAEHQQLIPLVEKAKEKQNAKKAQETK
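Material: Human UCH37 enzyme supplied as purified proteasome complex | Schedule: 30 min preincubation with enzyme, 25 min cleavage at room temperature | Detection: AMC fluorescence 355/460 nm | Measure: % inhibition of Ub-AMC cleavage fluorescence | Controls: Wells without proteasome as full block, compound-free enzyme plus substrate as uninhibited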
FGF22 binding-1 – binders of recombinant human FGF22 by thermal shift; Q9HCT0; SYPRO orange fluorescence; percent of sucrose octasulfate shift, DMSO zero; activity (Tm shift, normalised), % at 9.99 µM; 340,000 compounds, 1.5% hits; AID 651658;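 active means mean Tm shift, scaled 0 neutral to 100 positive control, at about 1.3% or above, every replicate too, limit read from the data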
Target sequence (Q9HCT0 whole entry, looked up): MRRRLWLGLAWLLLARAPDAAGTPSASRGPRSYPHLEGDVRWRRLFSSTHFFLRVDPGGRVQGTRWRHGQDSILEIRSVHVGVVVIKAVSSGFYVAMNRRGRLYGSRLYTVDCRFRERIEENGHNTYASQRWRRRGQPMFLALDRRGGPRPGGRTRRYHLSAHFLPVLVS
Casp6 inh – inhibitors of human caspase-6 | 350,000 compounds, 0.53% hits | AID 686996 | purified caspase-6, Z-VEID-R110 cleavage fluorescence | P55212 | inhibition, % at 12.5 µM;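 active means mean inhibition across replicates at least about 35%, with every replicate also reaching that limit, limit read from the data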;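 further: 0% = median of neutral control wells and 100% = no fluorescence left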
NSD2 HMT inh – blocks human histone methyltransferase NSD2. O96028. NSD2 peptide methylation, AlphaScreen, 120 min. inhibition, % at 12.5 µM. 310,000 compounds, 0.54% hits. AID 743445; in the data active means inhibition above about 50%
FGF22 binding-2 – binders of human FGF22 by thermal shift; 1,000 compounds, 2% hits; shares compounds with FGF22 binding-1; recombinant FGF22 thermal shift, SYPRO orange fluorescence; thermal shift activity, °C (ΔTm) at 38 µM;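 active means fitted rise in melting shift crosses a set limit at or below the top valid dose tested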
FGF22 TSA DP – FGF22 (human) binding by thermal shift; shares compounds with FGF22 binding-1; Thermal shift assay, SYPRO orange, melting temperature shift; Tm shift (activity), % at 38 µM; 50 tested, under 10 active;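 active means compounds whose fitted dose curve of melting temperature shift rises past a set threshold within the tested doses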
SYPRO no-protein – counter-screen for FGF22 binders: compound-only thermal shift, no protein. shares compounds with FGF22 binding-1. compound-only SYPRO orange thermal shift counter-screen. AC50, µM (series often up to 38 µM). 1,000 compounds, 2% hits. AID 743019;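 active means rising signal whose fitted curve reaches the 0.54 level within the top valid dose, showing a melting point, actives reach about 13 µM in these data; inactive means the rest, including activity in the opposite direction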; further: value is where the raw curve crosses a fixed level and not half-maximal
An asterisk follows results filed as active; i = inactive; · = no result shown; ! = not active in a repeat; [ ] = remark or other dose.

SMILES | SIRT5 inh | UCH37 DUB inh | FGF22 binding-1 | Casp6 inh | NSD2 HMT inh | FGF22 binding-2 | SYPRO no-protein | others
C=CCC1c2cccc(C(=O)O)c2C(=O)N1c1cccc(OC)c1 (stereo not given) | -1 | 2 | 18* | 2 | -1 | 0.13 | i
O=C(NN=Cc1c(O)ccc2ccccc12)c1[nH]ncc1Br | · | -2 | · | · | · | · | ·
O=C(NCC[C@H]1CC[C@@H](NC(=O)C2CCOCC2)[C@@H](CO)O1)Nc1ccc(Cl)cc1 | -2 | · | 1.6*! | -1 | · | 0.33[42 µM] | i
CC(=O)Nc1ccc(S(=O)(=O)Nc2ccn(Cc3ccccc3Cl)n2)cc1 | -1 | 5 | 2.1* | 15 | 11 | 0.1 | i
C/C(CC(=O)Nc1cccc(Cl)c1Cl)=N\NC(=O)C(=O)NC1CCCCC1 | -5 | · | 28* | -3 | 23 | 0.051 | i
C[C@H](CO)N1C[C@H](C)[C@H](CN(C)S(C)(=O)=O)Oc2ccc(NC(=O)CCCCCC(=O)Nc3ccccc3N)cc2C1=O | 0 | · | 0 | 2 | · | · | ·
CCCC#Cc1ccc2c(c1)O[C@H](CN(C)S(=O)(=O)c1cccc(F)c1)[C@H](C)CN([C@@H](C)CO)S2(=O)=O | 2 | · | 0 | -4 | · | · | ·
CC1CCN(Cc2c(C(=O)N/N=C/c3ccc(OC(C)C)cc3)nnn2-c2nonc2N)CC1 | 2 | · | 1.5* | 0 | 13 | -0.12 | i
COc1cccc(S(=O)(=O)N2C[C@@H](O)COC[C@@H]3O[C@@H](CC(=O)Nc4ccccc4)CC[C@H]32)c1 | -1 | · | 1.3* | 6 | · | -0.24[42 µM] | i
CCOc1ccc(/C=C2\SC(=S)NC2=O)cc1OC | 3 | 12 | 0 | 10 | 3 | · | ·
COC(=O)CN1C(=O)COc2ccc(S(=O)(=O)N3CCCC3)cc21 | -3 | 2 | 0 | 0 | 3 | · | ·
O=C(NCCN1CCOCC1)c1c(Cl)cccc1Cl | -5 | 5 | 0 | -2 | -1 | · | ·
CC(Nc1ccc2ccccc2c1)C(=O)NN=Cc1ccncc1 (stereo not given) | · | -1 | · | · | · | · | ·
NC(=NOC(=O)CCC1CCCC1)c1ccc([N+](=O)[O-])cc1 | · | 2 | · | · | · | · | ·
CCOC(=O)c1sc2ncn(N=Cc3ccc(O)c(OC)c3)c(=O)c2c1C | · | -5 | · | · | · | · | ·
Cc1ccc(-c2n[nH]c(=S)n2/N=C/c2c(C)[nH]n(-c3ccccc3)c2=O)cc1 | 3 | · | 2.7* | -4 | 0 | -0.001 | i
N#C[C@@H]1[C@@H](c2ccc(C3=CCCCC3)cc2)[C@H](CO)N1S(=O)(=O)c1ccccc1 | 1 | · | 1.3* | -5 | · | -0.2 | i
C[C@@H]1CN([C@@H](C)CO)C(=O)c2cc(NC(=O)Cn3cnnn3)ccc2O[C@H]1CN(C)C | -6 | · | 0 | -7 | · | · | ·
Cc1[nH]c2ccccc2c1N=Nc1cc(C(=O)O)cc(C(=O)O)c1 | 15 | 18 | 1.5* | 6 | 8 | 0.056 | i
C[C@@H]1CN([C@@H](C)CO)S(=O)(=O)c2ccc(C3=CCCCC3)cc2O[C@@H]1CN(C)Cc1ccccc1F | 15 | · | 0 | 2 | · | · | ·
COc1ccc(/C=N/NC(=O)c2cc(-c3ccc4c(c3)OCO4)n[nH]2)cc1OC | -4 | · | 1.5* | 1 | -3 | 0.19 | i
NS(=O)(=O)c1ccc2c(c1)C(=NO)c1cc(S(N)(=O)=O)ccc1-2 | 0 | -10 | 28* | 2 | -2 | 0.049 | i
CN(C)CCN1C(=O)C2C3C=CC(C3)C2C1=O (stereo not given) | -15 | 3 | 15* | 1 | · | -0.047 | i
Cc1ccccc1C(=O)NCC(=O)OC(C)C(=O)Nc1cccc(S(=O)(=O)N2CCOCC2)c1 (stereo not given) | 1 | 5 | 1.5* | 0 | -1 | 0.088 | i
Cc1ccc(NC(=O)C2CCCN2C(=O)Oc2ccccc2)c(C)c1 (stereo not given) | -1 | 3 | 2.2* | 3 | -4 | -0.007 | i
SMILES | SIRT5 inh | UCH37 DUB inh | FGF22 binding-1 | Casp6 inh | NSD2 HMT inh | FGF22 binding-2 | SYPRO no-protein | others
C[C@H](CO)N1C[C@H](C)[C@H](CN(C)S(=O)(=O)c2ccc(Cl)cc2)Oc2ccc(NC(=O)Nc3ccccc3)cc2CC1=O | 11 | · | 0 | 1 | · | · | ·
CO/N=C/c1ccc(Oc2ccc([N+](=O)[O-])cc2[N+](=O)[O-])c(OC)c1 | · | · | · | · | 7 | · | ·
CC(C)(C)[S@](=O)N1Cc2cc(C(=O)N[C@@H]3CCN(Cc4ccccc4)C3)nc(-c3cccc(-c4cccnc4)c3)c2[C@@H]1CCO | 0 | · | 2.1* | 3 | · | -0.1[42 µM] | i
Nc1nonc1-n1nnc(C(=O)N/N=C/c2cccnc2)c1CSc1ccc(Cl)cc1 | 1 | · | 2.7* | 27 | 3 | -0.012 | i
Cc1ccc2c(c1)CCO[C@]21O[C@H](CCO)C[C@H](O)[C@H]1O | -2 | · | 0 | 1 | · | · | ·
C=CCNC(=O)COc1ccc(S(=O)(=O)N2CCCC2)cc1 | 5 | 1 | 0 | 0 | -2 | · | ·
O=C(Cn1cc(COc2ccc(Br)cc2)nn1)c1ccc(O)cc1 | 3 | · | 1.5* | 8 | · | 0.019 | i
Cc1ccc(S(=O)(=O)Nc2ccc3c(c2)CC(=O)N([C@@H](C)CO)C[C@H](C)[C@H](CN(C)C(=O)Nc2ccc4c(c2)OCO4)O3)cc1 | -1 | · | 0 | 0 | · | · | ·
CCCNC(=O)N(C)C[C@H]1Oc2cc(Br)ccc2S(=O)(=O)N([C@H](C)CO)C[C@H]1C | 5 | · | 0 | 1 | · | · | ·
CCCC(=O)c1ccc(OCc2cn(CC(=O)c3ccc(O)cc3)nn2)cc1 | 4 | · | 1.5* | 8 | · | 0.04 | i
C=C1[C@@H](O)[C@H](Cc2ccccc2)N(Cc2ccccc2Br)S1(=O)=O | · | 1 | 1.4* | · | · | 0.12 | i
C[C@@H]1CCCCO[C@@H](CN(C)C(=O)Nc2cccc3ccccc23)[C@H](C)CN([C@@H](C)CO)C(=O)c2cc(NS(=O)(=O)c3ccc(F)cc3)ccc2O1 | 11 | · | · | -1 | · | · | ·
O=C1N(CCCCN2C(=O)C3(OCCO3)c3ccccc32)c2ccccc2C12OCCO2 | · | 1 | · | · | -4 | · | ·
Oc1ccc(-c2cnc3ccccc3n2)cc1 | 2 | -2 | 25* | 3 | -3 | 0.009 | i
CN1C(=O)c2cc(NC(=O)c3cccc(F)c3)ccc2OC[C@@H]2O[C@@H](CC(=O)O)CC[C@H]21 | · | · | 0 | · | · | · | ·
O=C(NNC(=O)C1CCN(S(=O)(=O)c2ccccc2C(F)(F)F)CC1)c1ccccc1O | -3 | -16 | 2.6* | -6 | -2 | -0.15 | i
Cc1ccc(S(=O)(=O)N2C[C@@H](O)COC[C@@H]3O[C@@H](CC(=O)NCc4ccc(Cl)c(Cl)c4)CC[C@H]32)cc1 | 2 | · | 1.4* | 0 | · | 0.1[42 µM] | i | FGF22 TSA DP=0
